Reference: the M2OR odorant receptor database
Numbering of substitutions follows the chain as printed.

tested on: T1, OR6C1 C130Y H165D V246I; conditions: stereoisomer not certain
T1 sequence (whole entry): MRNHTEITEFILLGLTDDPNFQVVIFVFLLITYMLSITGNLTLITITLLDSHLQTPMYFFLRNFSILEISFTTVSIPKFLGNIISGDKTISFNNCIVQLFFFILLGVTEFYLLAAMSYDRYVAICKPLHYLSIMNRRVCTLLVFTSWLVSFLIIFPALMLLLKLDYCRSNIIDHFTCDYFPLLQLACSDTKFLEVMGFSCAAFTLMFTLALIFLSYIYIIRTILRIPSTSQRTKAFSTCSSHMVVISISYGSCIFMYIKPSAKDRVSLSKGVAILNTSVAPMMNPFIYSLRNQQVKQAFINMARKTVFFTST
In short: (§1)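 Values were gathered from published papers (main text and supplementary material), with extra details requested from the original authors when needed, and checked for typos and inconsistencies. Each receptor–molecule pair is called responsive (active) if the original authors judged the measured signal statistically different from baseline, and non-responsive (inactive) otherwise. Assay methods varied by source, often transient mammalian cell-line luciferase assays. Recorded details include cell line, G-protein, co-transfected protein and tags.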

Compound	odorant receptor agonist call
CC1=C(O)C(=O)OC1C (centres undefined)	inactive

biological target: T2, OR6C2 (Homo sapiens) (UniProt Q9NZP2); conditions: stereoisomer not certain
T2 sequence (whole entry): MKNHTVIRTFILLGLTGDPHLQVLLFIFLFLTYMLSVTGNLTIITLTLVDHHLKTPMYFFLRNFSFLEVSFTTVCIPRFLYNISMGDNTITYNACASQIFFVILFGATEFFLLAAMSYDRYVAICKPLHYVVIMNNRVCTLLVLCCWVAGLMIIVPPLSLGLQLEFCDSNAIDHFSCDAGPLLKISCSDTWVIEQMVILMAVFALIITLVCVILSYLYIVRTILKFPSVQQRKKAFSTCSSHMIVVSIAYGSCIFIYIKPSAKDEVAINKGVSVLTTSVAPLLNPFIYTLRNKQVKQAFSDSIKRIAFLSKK
In short: as §1

Compound	odorant receptor agonist call
CCC(S)C(C)CO (centres undefined)	inactive
CC(=O)c1c(C)c([N+](=O)[O-])c(C(C)(C)C)c([N+](=O)[O-])c1C	inactive
CC1CCCCCCCCCCCCC(=O)C1 (centres undefined)	inactive
CCCCCCC=CCCC=O	inactive
Cc1cnc(C)c(C)n1	inactive
CC1=C(O)C(=O)C(C)O1 (centres undefined)	inactive
CCC1OC(C)=C(O)C1=O (centres undefined)	inactive
CC1=NC(C)C(C)S1 (centres undefined)	inactive
CCCCCC(S)C(C)CO (centres undefined)	inactive
CCCCCC(=O)C(C)C(C)=O (centres undefined)	inactive
CCC1OC(=O)C(O)=C1C (centres undefined)	inactive
CCCC(S)CCOC(C)=O (centres undefined)	inactive
CC(CO)CS (centres undefined)	inactive
CC1=C(O)C(=O)OC1C (centres undefined)	inactive
CCCCC(S)C(C)CO (centres undefined)	inactive

biological target: T3, OR6C3 (Homo sapiens) (UniProt Q9NZP0); conditions: stereoisomer not certain
T3 sequence (whole entry): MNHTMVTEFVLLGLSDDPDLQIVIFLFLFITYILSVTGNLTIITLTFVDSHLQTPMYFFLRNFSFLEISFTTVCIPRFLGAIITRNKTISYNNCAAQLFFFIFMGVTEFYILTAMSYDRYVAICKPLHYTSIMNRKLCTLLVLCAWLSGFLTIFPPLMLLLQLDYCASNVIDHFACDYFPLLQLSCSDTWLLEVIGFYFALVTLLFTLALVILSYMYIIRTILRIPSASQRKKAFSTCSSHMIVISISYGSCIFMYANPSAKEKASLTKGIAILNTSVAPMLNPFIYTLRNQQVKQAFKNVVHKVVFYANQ
In short: as §1

Compound	odorant receptor agonist call
CCC(S)C(C)CO (centres undefined)	inactive
CC(=O)c1c(C)c([N+](=O)[O-])c(C(C)(C)C)c([N+](=O)[O-])c1C	inactive
CC1CCCCCCCCCCCCC(=O)C1 (centres undefined)	inactive
CCCCCCC=CCCC=O	inactive
Cc1cnc(C)c(C)n1	inactive
CC1=C(O)C(=O)C(C)O1 (centres undefined)	inactive
CCC1OC(C)=C(O)C1=O (centres undefined)	inactive
CC1=NC(C)C(C)S1 (centres undefined)	inactive
CCCCCC(S)C(C)CO (centres undefined)	inactive
CCCCCC(=O)C(C)C(C)=O (centres undefined)	inactive
CCC1OC(=O)C(O)=C1C (centres undefined)	inactive
CCCC(S)CCOC(C)=O (centres undefined)	inactive
CC(CO)CS (centres undefined)	inactive
CC1=C(O)C(=O)OC1C (centres undefined)	inactive
CCCCC(S)C(C)CO (centres undefined)	inactive

biological target: T4, OR6C4 (Homo sapiens) (UniProt Q8NGE1); conditions: stereoisomer not certain
T4 sequence (whole entry): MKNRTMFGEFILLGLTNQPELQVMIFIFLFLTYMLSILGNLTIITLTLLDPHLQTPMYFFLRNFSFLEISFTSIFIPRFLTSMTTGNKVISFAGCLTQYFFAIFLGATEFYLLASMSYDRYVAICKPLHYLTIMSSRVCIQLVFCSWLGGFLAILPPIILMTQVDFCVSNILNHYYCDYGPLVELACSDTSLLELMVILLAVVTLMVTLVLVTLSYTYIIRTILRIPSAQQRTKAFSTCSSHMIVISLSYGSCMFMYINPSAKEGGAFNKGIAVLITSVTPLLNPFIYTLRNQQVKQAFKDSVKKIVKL
In short: as §1

Compound	odorant receptor agonist call
CCC(S)C(C)CO (centres undefined)	inactive
CC(=O)c1c(C)c([N+](=O)[O-])c(C(C)(C)C)c([N+](=O)[O-])c1C	inactive
CC1CCCCCCCCCCCCC(=O)C1 (centres undefined)	inactive
CCCCCCC=CCCC=O	inactive
Cc1cnc(C)c(C)n1	inactive
CC1=C(O)C(=O)C(C)O1 (centres undefined)	inactive
CCC1OC(C)=C(O)C1=O (centres undefined)	inactive
CC1=NC(C)C(C)S1 (centres undefined)	inactive
CCCCCC(S)C(C)CO (centres undefined)	inactive
CCCCCC(=O)C(C)C(C)=O (centres undefined)	inactive
CCC1OC(=O)C(O)=C1C (centres undefined)	inactive
CCCC(S)CCOC(C)=O (centres undefined)	inactive
CC(CO)CS (centres undefined)	inactive
CC1=C(O)C(=O)OC1C (centres undefined)	inactive
CCCCC(S)C(C)CO (centres undefined)	inactive

tested on: T5, OR6C4; conditions: stereoisomer not certain
T5 sequence (whole entry): T4 sequence (whole entry) with I37V
In short: as §1

Compound	odorant receptor agonist call
CCCCCCC=CCCC=O	inactive
Cc1cnc(C)c(C)n1	inactive
CC1=C(O)C(=O)C(C)O1 (centres undefined)	inactive
CCC1OC(C)=C(O)C1=O (centres undefined)	inactive
CC1=NC(C)C(C)S1 (centres undefined)	inactive
CCC1OC(=O)C(O)=C1C (centres undefined)	inactive
CCCC(S)CCOC(C)=O (centres undefined)	inactive
CC1=C(O)C(=O)OC1C (centres undefined)	inactive
